Experiments:
[1] = Restoration of e-cadherin expression in human SW620 cells at 10 uM by in-cell-western assay relative to control; format: functional, cell-based; settings: SW-620
Procedure, shortened: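 In-Cell-Western immunofluorescence read-out of e-cadherin in SW620 colon carcinoma cells after treatment at 10 μM; value is average fold change from two assessments.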

[2] = Restoration of e-cadherin expression in human SW620 cells by in-cell-western assay; format: functional, cell-based; settings: SW-620
[3] = Intrinsic clearance in rat microsomes; format: ADME, Microsome
[4] = Intrinsic clearance in mouse microsomes; format: ADME, Microsome
[5] = Fraction unbound in rat; format: ADME, organism-based; settings: in vivo
[6] = biological target: Cytochrome P450 2D6 (Homo sapiens, UniProt P10635); experiment: Inhibition of CYP2D6 (unknown origin); format: ADME
[7] = Fraction unbound in mouse; format: ADME, organism-based; settings: in vivo
[8] = Fraction unbound in human; format: ADME, organism-based; settings: in vivo
[9] = biological target: Cytochrome P450 3A4 (Homo sapiens, UniProt P08684); experiment: Inhibition of CYP3A4 (unknown origin); format: ADME
[10] = Intrinsic clearance in human microsomes; format: ADME, Microsome
[11] = biological target: Cytochrome P450 2C9 (Homo sapiens, UniProt P11712); experiment: Inhibition of CYP2C9 (unknown origin); format: ADME
[12] = test system: Rattus norvegicus; experiment: Clearance in Sprague-Dawley rat at 1 mg/kg, iv; format: ADME, organism-based; settings: in vivo
Procedure, shortened: (§1)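 Single 1 mg/kg intravenous dose in male Sprague-Dawley rats; clearance and half-life from plasma pharmacokinetics.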

[13] = Half life in Sprague-Dawley rat at 1 mg/kg, iv; format: ADME, organism-based; settings: in vivo; procedure, shortened: as §1
[14] = biological target: T1, Cytochrome P450 1A2 (Homo sapiens, UniProt P05177); experiment: Inhibition of CYP1A2 (unknown origin); format: ADME
T1 sequence (P05177 whole entry): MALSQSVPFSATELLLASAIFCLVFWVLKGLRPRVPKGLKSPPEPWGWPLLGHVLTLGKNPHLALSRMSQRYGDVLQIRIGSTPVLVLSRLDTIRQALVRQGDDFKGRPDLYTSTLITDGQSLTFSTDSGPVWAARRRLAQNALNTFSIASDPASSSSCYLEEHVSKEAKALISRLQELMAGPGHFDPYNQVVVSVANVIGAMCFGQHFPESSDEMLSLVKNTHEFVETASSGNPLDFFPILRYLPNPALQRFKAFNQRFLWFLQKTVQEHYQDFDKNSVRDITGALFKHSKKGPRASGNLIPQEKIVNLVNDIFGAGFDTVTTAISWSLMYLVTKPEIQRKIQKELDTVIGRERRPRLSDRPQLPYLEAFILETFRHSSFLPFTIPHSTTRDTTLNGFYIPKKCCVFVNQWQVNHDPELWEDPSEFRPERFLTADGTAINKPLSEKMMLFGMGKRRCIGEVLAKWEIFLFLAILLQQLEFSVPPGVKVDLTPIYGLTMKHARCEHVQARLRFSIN
Procedure, shortened: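 CYP1A2 was assessed in a P450 isozyme panel with 3A4, 2C9 and 2D6. The compound was tested at 30 μM, and the value is reported as a threshold relative to that concentration.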

Sequence of Cytochrome P450 2D6 (P10635 whole entry): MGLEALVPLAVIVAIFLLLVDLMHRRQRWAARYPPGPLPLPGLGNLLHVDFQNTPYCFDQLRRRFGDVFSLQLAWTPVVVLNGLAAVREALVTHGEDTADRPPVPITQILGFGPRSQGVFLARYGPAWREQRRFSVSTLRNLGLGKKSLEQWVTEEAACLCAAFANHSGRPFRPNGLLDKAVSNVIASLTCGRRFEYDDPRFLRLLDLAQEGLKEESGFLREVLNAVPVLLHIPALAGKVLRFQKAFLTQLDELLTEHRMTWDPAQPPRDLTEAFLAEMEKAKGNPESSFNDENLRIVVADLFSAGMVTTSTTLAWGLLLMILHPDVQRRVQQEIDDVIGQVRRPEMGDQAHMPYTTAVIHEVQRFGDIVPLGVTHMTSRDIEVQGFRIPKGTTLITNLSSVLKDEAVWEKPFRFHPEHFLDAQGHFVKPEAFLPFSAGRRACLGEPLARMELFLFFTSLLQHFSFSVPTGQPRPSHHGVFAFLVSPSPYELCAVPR
Sequence of Cytochrome P450 2C9 (P11712 whole entry): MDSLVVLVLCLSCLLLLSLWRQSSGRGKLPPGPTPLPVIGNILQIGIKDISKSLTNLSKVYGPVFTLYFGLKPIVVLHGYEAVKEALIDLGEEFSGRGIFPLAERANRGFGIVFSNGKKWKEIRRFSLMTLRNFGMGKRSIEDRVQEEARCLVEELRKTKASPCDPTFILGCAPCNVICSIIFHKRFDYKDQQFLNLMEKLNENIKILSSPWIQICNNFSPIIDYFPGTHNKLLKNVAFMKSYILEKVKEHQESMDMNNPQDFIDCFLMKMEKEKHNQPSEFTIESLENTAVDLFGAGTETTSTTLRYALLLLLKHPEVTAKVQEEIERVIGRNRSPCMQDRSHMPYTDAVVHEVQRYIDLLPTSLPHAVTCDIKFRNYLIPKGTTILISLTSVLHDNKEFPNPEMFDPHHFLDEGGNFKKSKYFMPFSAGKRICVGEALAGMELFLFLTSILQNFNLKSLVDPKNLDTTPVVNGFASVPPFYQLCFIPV
Sequence of Cytochrome P450 3A4 (P08684 whole entry): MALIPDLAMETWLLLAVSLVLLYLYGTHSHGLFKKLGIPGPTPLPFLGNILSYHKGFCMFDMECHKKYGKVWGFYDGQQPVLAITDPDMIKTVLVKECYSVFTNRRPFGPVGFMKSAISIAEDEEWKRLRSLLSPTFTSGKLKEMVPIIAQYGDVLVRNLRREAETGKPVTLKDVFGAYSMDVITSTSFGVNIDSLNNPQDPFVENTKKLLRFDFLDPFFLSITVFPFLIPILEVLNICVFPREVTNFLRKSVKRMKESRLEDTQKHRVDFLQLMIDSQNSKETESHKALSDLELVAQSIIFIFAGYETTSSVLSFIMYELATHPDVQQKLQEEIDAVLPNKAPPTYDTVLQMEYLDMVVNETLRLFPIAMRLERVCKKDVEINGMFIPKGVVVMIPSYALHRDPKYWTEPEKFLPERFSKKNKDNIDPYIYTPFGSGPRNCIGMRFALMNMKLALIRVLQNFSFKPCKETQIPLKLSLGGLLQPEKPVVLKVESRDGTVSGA

EC50 [2]	SMILES	fold change (FC) [1]	further results
	CC(CNC(=O)c1cc(-c2cccs2)on1)c1ccncc1 (stereo unspecified)	0.32	
	O=C(NCCCNCc1ccccc1O)c1cc(-c2ccccc2)on1	3.59	
12.6 µM	O=C(Cc1c[nH]c2ccccc12)NCCCCNC(=O)c1cc(-c2ccccc2)on1		
	O=C(NCCCNCc1c[nH]c2ncccc12)c1cc(-c2ccccc2)on1	1.67	
	O=C(NCCCCNC(=O)c1cc(-c2ccccc2)on1)c1cscn1	3.7	
	O=C(NCCCNCc1ccc(O)c(O)c1)c1cc(-c2ccccc2)on1	1.54	
	O=C(NCCCNC(=O)c1cc(Br)ccc1O)c1cc(-c2ccccc2)on1	2.43	
	Cc1cc(CNCCCNC(=O)c2cc(-c3ccccc3)on2)on1	3.4	
5.6 µM	Cc1ccc(C(=O)NCCCCNC(=O)c2cc(-c3ccccc3)on2)c(O)n1		
	Cn1nc(C(=O)NCCCCc2ccncc2)cc1-c1ccccc1	1.38	
	O=C(NCCCCNC(=O)c1cc(-c2ccccc2)on1)c1ccc(O)c(O)c1	2.69	
	O=C(NCCCNC(=O)c1cc(-c2ccccc2)[nH]n1)c1ccncc1	1.29	
	Cc1ncc(CNCCCNC(=O)c2cc(-c3ccccc3)on2)o1	1.5	
	O=C(NCCCNCc1ccc(O)cc1O)c1cc(-c2ccccc2)on1	2.33	
	O=C(NCCCNC(=O)c1cc(-c2ccccc2)on1)c1cccnc1	3.05	
7.1 µM	O=C(NCCCCNC(=O)c1cc(-c2ccccc2)on1)c1cccnc1		
	O=C(NCCCCNC(=O)c1cccs1)c1cc(-c2cccs2)on1	3.04	
	O=C(NCCCCNC(=O)c1c[nH]c2ccccc12)c1cc(-c2ccccc2)on1	2.39	
	O=C(NCCCCNC(=O)c1cc(-c2ccccc2)on1)c1cocn1	3.35	
	COc1cncc(CNCCCNC(=O)c2cc(-c3ccccc3)on2)c1	3.58	

EC50 [2]	SMILES	fold change (FC) [1]	further results
5 µM	O=C(NCCCCNC(=O)c1cc(-c2cccs2)on1)c1cccnc1		
	O=C(NCCCNCc1c[nH]c2ccccc12)c1cc(-c2ccccc2)on1	1.44	
12 µM	N#Cc1ccnc(NCCCNC(=O)c2cc(-c3ccccc3)on2)c1		
	O=C(NCCCN1CCOCC1)c1n[nH]c2ccccc12	0.63	
	O=C(NCCCn1ccnc1)c1noc2ccccc12	1.21	
	Cc1c(C(=O)NCCCCc2ccncc2)nn(C)c1-c1ccccc1	0.75	
	O=C(NCCCCNC(=O)c1cc(I)ccc1O)c1cc(-c2ccccc2)on1	2.43	
	O=C(NCCCNCc1cccnc1)c1cc(-c2ccccc2)on1	3.06	
	O=C(NCCCNCc1ccccn1)c1cc(-c2ccccc2)on1	2.52	
8.8 µM	O=C(NCCCNC(=O)c1cc(-c2ccccc2)on1)c1ccncc1		
4.8 µM	O=C(NCCCNC(=O)c1nccs1)c1cc(-c2ccccc2)on1		
5.6 µM	Nc1cncc(C(=O)NCCCCNC(=O)c2cc(-c3cccs3)on2)n1		
4.6 µM	O=C(NCCCCNC(=O)c1ccc(Cl)o1)c1cc(-c2ccccc2)on1		
3.7 µM	O=C(Cc1ccccc1O)NCCCNC(=O)c1cc(-c2ccccc2)on1		
	O=C(NCCCNC(=O)c1n[nH]c2ccccc12)c1cc(-c2ccccc2)on1	1.62	
4.7 µM	O=C(NCCCCc1ccncc1)c1cc(-c2ccco2)on1		
	O=C(NCCCCNC(=O)c1cccnc1O)c1cc(-c2ccccc2)on1	5.23	clearance [3]: 33 mL/min/kg; clearance [4]: 180 mL/min/kg; Fu [5]: 0.11; IC50 [6]: > 30 µM; Fu [7]: 0.19; Fu [8]: 0.01; IC50 [9]: > 30 µM; clearance [10]: 0 mL/min/kg; IC50 [11]: > 30 µM; clearance [12]: 18 mL/min/kg; half-life [13]: 7.6 h; IC50 [14]: > 30 µM
15 µM	CC(=O)n1cc(CNCCCNC(=O)c2cc(-c3ccccc3)on2)c2ccccc21		
5.3 µM	[N-]=[N+]=Nc1ccnc(NCCCNC(=O)c2cc(-c3ccccc3)on2)n1		

From ChEMBL document CHEMBL3616409, “Optimization of a small molecule probe that restores e-cadherin expression” (Bioorg Med Chem Lett, 2015)
